The results in this text go back to ChEMBL document CHEMBL5154633 (J Med Chem, 2022).

One may read the Cmax as the highest concentration seen after dosing. Broadly, the AUC(0-t) is exposure summed from dosing to a finite time, without extrapolation to infinity. For orientation: Tmax means the time at which the peak concentration occurs. In general, IC50 refers to the concentration that gives 50% inhibition. What is called bioavailability is the share of a dose that reaches the circulation, judged against a reference dose that is usually intravenous. What is called AUC is concentration integrated over time. What is called half-life is the time in which the quantity being followed falls by half.

For data set [1], the system named is Murine hepatitis virus. Nature of the data set: Antiviral activity against MHV-A59 infected in BALB/c mouse assessed as improvement in survival at 100 mg/kg, ip administered at 0.5 hrs post infection followed by 50 mg/kg administered daily measured upto 14 days. It counts as functional. The settings on record: time <= 14 day. In outline:
(§1)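 Male SPF BALB/c mice, 3–4 weeks old, were inoculated intranasally with 30 μL MHV-A59 in PBS (TCID50 10^-7.125/100 μL). They received 100 mg/kg IG or IP at 0.5 hpi, then 50 mg/kg once daily for the next 4 d. Untreated infected controls received PBS. Survival was followed for 14 d, N = 8 per group.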

Data set [2] is described as follows: Toxicity AAV-human ACE2 transduced BALB/c mouse infected with SARS-COV2 assessed as loss of body weight at 25 mg/kg/day, ip administered 1 day prior to viral infection and treated for 8 days. The settings on record: in vivo, 192 h, time 8 day. Format: organism-based.
Data set [3] in a line: Cmax in Sprague-Dawley rat at 30 mg/kg, iv measured over 48 hrs by HPLC/MS analysis. It counts as ADME, organism-based. Also noted: dose 30 mg/kg, time 48 hrs, route iv. Particulars: in vivo.
In another data set the test system is Vero C1008. Nature of the data set: Cytotoxicity against African green monkey Vero cells assessed as reduction in cell viability upto 50 uM measured for 48 hrs by CCK8 assay. It counts as toxicity, cell-based. The settings on record: chlorocebus sabaeus, vero c1008, 48 h. The procedure, abridged:
(§2)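 Vero E6, Calu-3 or Caco-2 cells were seeded at 20 000/well. They were exposed to 0, 0.01, 0.1, 1, 5, 10 or 50 μM compound for 48 h, and viability was read by CCK-8.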
In general terms: Tetrazolium assays rely on reduction of a dye to a coloured formazan, in cell work by metabolically active cells.

In data set [4] the test system is SARS-CoV-2. Nature of the data set: Antiviral activity against SARS-CoV-2 infected in AAV-human ACE2 transduced BALB/c mouse assessed as viral clearance in lungs at 25 mg/kg/day, ip administered 1 day prior to viral infection and measured after 2 days post infection by focus forming assay. Particulars: Severe acute respiratory syndrome coronavirus 2, time 3.0 day. It counts as functional, organism-based.

A short description of data set [5]: Toxicity in BALB/c mouse infected with MHV-A59 assessed as change in body weight at 100 mg/kg, ip administered at 0.5 hrs post infection followed by 50 mg/kg administered daily measured upto 14 days. It counts as organism-based. The settings on record: in vivo, 336 h, time < 14 day. In outline: (§3)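 MHV-A59-infected male BALB/c mice (3–4 weeks) were dosed 100 mg/kg IG or IP at 0.5 hpi, then 50 mg/kg daily for 4 d. Uninfected drug-treated and PBS-only groups served as controls. Body weight was recorded daily for 14 d, N = 8 per group.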

Data set [6] can be described thus: AUC(0 to t) in Sprague-Dawley rat at 30 mg/kg, ig measured over 48 hrs by HPLC/MS analysis. Format: ADME, organism-based. Also noted: dose 30 mg/kg, time 48 hrs, route ig. The settings on record: in vivo, po.
Data set [7] can be described thus: Toxicity in BALB/c mouse infected with MHV-A59 assessed as change in body weight at 100 mg/kg, ig administered at 0.5 hrs post infection followed by 50 mg/kg administered daily measured upto 14 days. Format: organism-based. Particulars: in vivo, po, 336 h, time < 14 day. The procedure, abridged:
as §3

Data set [8] in a line: Tmax in Sprague-Dawley rat at 30 mg/kg, ig measured over 48 hrs by HPLC/MS analysis. It counts as ADME, organism-based. Particulars: in vivo, po.
The subject of data set [9] is Murine hepatitis virus. Nature of the data set: Antiviral activity against MHV-A59 infected in BALB/c mouse assessed as improvement in survival at 100 mg/kg, ig administered at 0.5 hrs post infection followed by 50 mg/kg administered daily measured upto 14 days. Format: functional. Particulars: time <= 14 day. In outline:
as §1

The test system of data set [10] is Murine hepatitis virus. Nature of the data set: Antiviral activity against MHV-A59 infected in BALB/c mouse assessed as reduction in viral titer in liver at 100 mg/kg, ip administered at 0.5 hrs post infection followed by 50 mg/kg administered daily measured upto 14 days by qRT-PCR analysis. It counts as functional. Also noted: scale not given: the % may be the effect or the level left. Particulars: time <= 14 day. In outline: (§4)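 Male BALB/c mice were infected intranasally with MHV-A59 and dosed 100 mg/kg IG or IP at 0.5 hpi, then 50 mg/kg daily. Three mice per group were killed at 3 dpi. Liver RNA was extracted and viral load quantified by qRT-PCR against PBS-treated infected controls.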

Data set [11] has as its system SARS-CoV-2. Nature of the data set: Antiviral activity against SARS-COV 2 infected in human Caco-2 cells assessed as inhibition of viral replication after 48 hrs by qRT-PCR analysis. Format: functional, organism-based. The settings on record: Severe acute respiratory syndrome coronavirus 2, Caco-2, 48 h. (In general: Quantitative PCR measures a nucleic acid by following its amplification.)

For data set [12], the system named is SARS-CoV-2. Nature of the data set: Antiviral activity against SARS-COV 2 infected in human Calu-3 cells assessed as inhibition of viral replication after 48 hrs by qRT-PCR analysis. It counts as functional, organism-based. Particulars: Severe acute respiratory syndrome coronavirus 2, Calu-3, 48 h.
Data set [13] has as its system Murine hepatitis virus. Nature of the data set: Antiviral activity against MHV-A59 infected in BALB/c mouse assessed as reduction in viral titer in liver at 100 mg/kg, ig administered at 0.5 hrs post infection followed by 50 mg/kg administered daily measured upto 14 days by qRT-PCR analysis. Also noted: scale not given: the % may be the effect or the level left. The settings on record: time <= 14 day. It counts as functional. In outline: as §4

Data set [14] deals with SARS-CoV-2. Nature of the data set: Antiviral activity against SARS-COV 2 infected in African green monkey Vero E6 cells assessed as inhibition of viral replication after 48 hrs by qRT-PCR analysis. Format: functional, organism-based. The settings on record: Severe acute respiratory syndrome coronavirus 2, Vero C1008, 48 h.
Data set [15] can be described thus: Tmax in Sprague-Dawley rat at 30 mg/kg, iv measured over 48 hrs by HPLC/MS analysis. Format: ADME, organism-based. The settings on record: in vivo.
The nature of data set [16]: Oral bioavailability in Sprague-Dawley rat at 30 mg/kg measured over 48 hrs by HPLC/MS analysis. Format: ADME, organism-based. Particulars: in vivo.
Data set [17] can be described thus: AUC(0 to t) in Sprague-Dawley rat at 30 mg/kg, iv measured over 48 hrs by HPLC/MS analysis. It counts as ADME, organism-based. Also noted: dose 30 mg/kg, time 48 hrs, route iv. Particulars: in vivo.
The nature of data set [18]: AUC in human plasma at 3 to 225 mg, iv administered as 2 hr infusion. Also noted: time 2 hrs, route iv. Particulars: dose 3-225 mg. It counts as ADME, organism-based.
A further data set deals with Caco-2. Nature of the data set: Cytotoxicity against human Caco-2 cells assessed as reduction in cell viability upto 50 uM measured for 48 hrs by CCK8 assay. The settings on record: caco-2, 48 h. Format: toxicity, cell-based. In outline: as §2
A further data set deals with Calu-3. Nature of the data set: Cytotoxicity against human Calu-3 cells assessed as reduction in cell viability upto 50 uM measured for 48 hrs by CCK8 assay. Format: toxicity, cell-based. Particulars: calu-3, 48 h. The procedure, abridged: as §2
A short description of data set [19]: Half life in human plasma at 3 to 225 mg, iv administered as 2 hr infusion. It counts as ADME, organism-based. Particulars: dose 3-225 mg.

Each structure is given as a SMILES string. The source made the active and inactive calls. The rule behind the calls is not given here.

`N#C[C@@]1(c2ccc3c(N)ncnn23)O[C@H](CO)[C@@H](O)[C@H]1O` [GS-441524]: the Activity is reported as 100% in the data set on Murine hepatitis virus [1]; “Non-Toxic” in data set [2]; “Non-Toxic” in the data set with Vero C1008; “Toxic” in data set [5]; “Toxic” in data set [7]; 100% in the data set on Murine hepatitis virus [9]. In addition, the Activity was 99.9% in the data set on Murine hepatitis virus [10], 99.9% with Murine hepatitis virus [13], “Non-Toxic” in the data set with Caco-2 and “Non-Toxic” with Calu-3. For the same molecule, the peak level in [3] (Cmax) was 164 µg/mL. Further, in the data set with SARS-CoV-2 [4], the result was Active. In addition, the figures for the area under the curve AUC(0-t) at 48 h in data set [6] and in [17] were 28700 ng·h/mL and 592 µg·h/mL, respectively. The Tmax in data set [8] came to 56.4 min; in data set [15] it was 6 min. Also, the 50% inhibitory concentration (IC50) with SARS-CoV-2 [11] came to 3620 nM; in the data set on SARS-CoV-2 [12], 3210 nM; in the data set on SARS-CoV-2 [14], 700 nM. Moreover, in data set [16], the bioavailability came to 4.84%. Further, the exposure (AUC) at 2 h in data set [18] was found to be 2230 ng·h/mL.
Regarding `CCC(CC)COC(=O)[C@H](C)N[P@](=O)(OC[C@H]1O[C@@](C#N)(c2ccc3c(N)ncnn23)[C@H](O)[C@@H]1O)Oc1ccccc1`, the IC50 with SARS-CoV-2 [11] came to 580 nM; with SARS-CoV-2 [12], 650 nM; in the data set on SARS-CoV-2 [14], 1350 nM. Further, the half-life in data set [19] was less than 60 min. In addition, in [18], the AUC at 2 h came out at 1590 ng·h/mL.
